# Assay results reported in ChEMBL document CHEMBL1124143, “Nonisomerizable analogues of (Z)- and (E)-4-hydroxytamoxifen. Synthesis and endocrinological properties of substituted diphenylbenzocycloheptenes” (1988).
# Tests used:
# [1] = molecular target: T1, Estrogen receptor (Rattus norvegicus) (UniProt P06211+Q62986); experiment: In vivo anti-uterotrophic effect in 0.2 ug estradiol benzoate stimulated immature rats at 20 ug; format: functional, organism-based
# Outline: (§1)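 Immature female Sprague-Dawley rats got daily subcutaneous injections of compound in 0.1 mL peanut oil for 3 days and were killed on day 4. Read-out was uterine weight (mg).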
# MCF7 [2] = experiment: Inhibition of MCF-7 human mammary tumor cell proliferation at 1*10e-8M; format: functional
# Outline: (§2)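 MCF-7 cells were plated at 5000 cells/mL. […] Cell number was read as colour intensity at 540 nm. Values are means of optical density from four separate cultures, […]. Statistics were one-way ANOVA with Newman-Keuls test.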
# MCF7 [3] = experiment: Inhibition of MCF-7 human mammary tumor cell proliferation 1*10e-7 M; format: functional; outline: as §2
# [4] = molecular target: T1, Estrogen receptor (Rattus norvegicus); experiment: In vivo anti-uterotrophic effect in 0.2 ug estradiol benzoate stimulated immature rats at 5 ug; format: functional, organism-based; outline: as §1
# [5] = molecular target: T1, Estrogen receptor (Rattus norvegicus); experiment: In vivo anti-uterotrophic effect in 0.2 ug estradiol benzoate stimulated immature rats at 10 ug; format: functional, organism-based; outline: as §1
# MCF7 [6] = experiment: Inhibition of 1*10e-7 M estradiol induced proliferation of MCF-7 human mammary tumor cells at 1*10e-6 M; format: functional; outline: as §2
# MCF7 [7] = experiment: (§3) Inhibition of 1*10e-8M estradiol induced proliferation of MCF-7 human mammary tumor cells; format: functional; outline: as §2
# MCF7 [8] = experiment: Inhibition of 1*10e-8M estradiol induced proliferation of MCF-7 human mammary tumor cells at 1*10e-7 M; format: functional; outline: as §2
# MCF7 [9] = experiment: Inhibition of MCF-7 human mammary tumor cell proliferation; format: functional; outline: as §2
# [10] = molecular target: Estrogen receptor (Homo sapiens) (UniProt Q92731+P03372); experiment: Inhibition of [3H]estradiol binding to Estrogen receptor of MCF-7 cell lysate […]; format: cell-based
# MCF7 [11] = experiment: Inhibition of MCF-7 human mammary tumor cell proliferation at 1*10e-6 M; format: functional; outline: as §2
# MCF7 [12] = experiment: as §3; format: functional; outline: as §2; remark: listed apart in the source
# [13] = molecular target: T1, Estrogen receptor (Rattus norvegicus); experiment: In vivo anti-uterotrophic effect in 0.2 ug estradiol benzoate stimulated immature rats at 50 ug; format: functional, organism-based; outline: as §1
# [14] = molecular target: T1, Estrogen receptor (Rattus norvegicus); experiment: In vivo anti-uterotrophic effect in 0.2 ug estradiol benzoate stimulated immature rats at 25 ug; format: functional, organism-based; outline: as §1
# [15] = molecular target: T1, Estrogen receptor (Rattus norvegicus); experiment: In vivo anti-uterotrophic effect in 0.2 ug estradiol benzoate stimulated immature rats at 12.5 ug; format: functional, organism-based; outline: as §1
# MCF7 [16] = experiment: Inhibition of 1*10e-7 M estradiol induced proliferation of MCF-7 human mammary tumor cells at 1*10e-7 M; format: functional; outline: as §2
# MCF7 [17] = experiment: Inhibition of 1*10e-7 M estradiol induced proliferation of MCF-7 human mammary tumor cells at 1*10e-8M; format: functional; outline: as §2
# MCF7 [18] = experiment: Inhibition of MCF-7 human mammary tumor cell proliferation at 1*10e-7 M; format: functional; outline: as §2
# [19] = molecular target: T1, Estrogen receptor (Rattus norvegicus); experiment: In vivo uterotrophic effect in estradiol stimulated immature rats; format: functional, organism-based; outline: as §1
compound,measurement,setting,value
CN(C)CCOc1ccc(C2=C(c3ccccc3)CCCc3cc(O)ccc32)cc1,Uterine weight,[1],71
same,Optical density,MCF7 [2],0.126
same,Optical density,MCF7 [3],0.066
same,Uterine weight,[4],75
same,Uterine weight,[5],72
same,Optical density,MCF7 [6],0.068
same,Optical density,MCF7 [7],0.52
same,Optical density,MCF7 [8],0.147
same,Optical density,MCF7 [9],0.417
same,relative binding affinity (RBA),[10],1.5
same,Optical density,MCF7 [11],0.083
same,Optical density,MCF7 [12],0.727
CN(C)CCOc1ccc(C2=C(c3ccccc3)CCCc3ccccc32)cc1,Uterine weight,[13],77
same,Uterine weight,[14],75
same,Uterine weight,[15],92
CN(C)CCOc1ccc2c(c1)CCCC(c1ccccc1)=C2c1ccc(O)cc1,Optical density,MCF7 [2],0.44
same,Optical density,MCF7 [16],0.566
same,Optical density,MCF7 [17],0.659
same,Optical density,MCF7 [6],0.363
same,Optical density,MCF7 [18],0.328
same,Optical density,MCF7 [9],0.337
same,Optical density,MCF7 [11],0.162
same,Optical density,MCF7 [12],0.707
C[C@]12CC[C@@H]3c4ccc(OC(=O)c5ccccc5)cc4CC[C@H]3[C@@H]1CC[C@@H]2O,Uterine weight,[19],108
